Source: ChEMBL document CHEMBL3525907, “Studies on the metabolism and biological activity of the epimers of sulindac” (Drug Metab Dispos, 2011)

Assays:
[1] = target: T1, Methionine-R-sulfoxide reductase B1 (Rattus norvegicus, UniProt Q52KJ8); assay: Drug metabolism in rat liver G50 fraction assessed as MSRB1-mediated DABS-Met formation measured per mg of protein at 200 uM by HPLC analysis; type: ADME, tissue-based
T1 sequence (Q52KJ8 whole entry): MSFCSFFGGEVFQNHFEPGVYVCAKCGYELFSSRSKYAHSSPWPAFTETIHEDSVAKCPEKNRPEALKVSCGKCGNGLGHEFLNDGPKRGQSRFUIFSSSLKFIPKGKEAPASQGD
How it was run: (§1)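 Rat liver purification fractions (DEAE, G50 peak) assayed with 200 μM DABS-R-Met(o) in 100 mM Tris pH 7.4, DTT (15 mM) or Trx system (1 mM NADPH, TrxB, TrxA) as reductant, 37°C; acetonitrile stop; DABS-Met resolved on C18 HPLC, absorbance 436 nm; activity per mg protein, expressed as purification factor.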

[2] = target: T1, Methionine-R-sulfoxide reductase B1; assay: Drug metabolism in rat liver S100 fraction assessed as MSRB1-mediated DABS-Met formation measured per mg of protein at 200 uM by HPLC analysis; type: ADME, tissue-based
How it was run: (§2)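 Fractions (S-100, 30–70% ammonium sulfate cut) from rat liver purification; aliquots incubated with 200 μM (R)-sulindac or 200 μM DABS-R-Met(o) in 100 mM Tris pH 7.4 with 15 mM DTT or Trx system (1 mM NADPH, TrxB, TrxA), 37°C. Stopped with acetonitrile; C18 HPLC, sulindac sulfide at 330 nm, DABS-Met at 436 nm. Specific activity as nmol product/mg protein/h.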

[3] = target: T1, Methionine-R-sulfoxide reductase B1; assay: Drug metabolism in rat liver DEAE fraction assessed as MSRB1-mediated DABS-Met formation measured per mg of protein at 200 uM by HPLC analysis; type: ADME, tissue-based; how it was run: as §1
[4] = target: T1, Methionine-R-sulfoxide reductase B1; assay: Drug metabolism in rat liver ammonium sulfate fraction assessed as MSRB1-mediated DABS-Met formation measured per mg of protein at 200 uM by HPLC analysis; type: ADME, tissue-based; how it was run: as §2
[5] = target: T1, Methionine-R-sulfoxide reductase B1; assay: Activity of MSRB1 in rat liver S100 fraction assessed as enzyme-mediated drug metabolism measured per mg of protein at 200 uM by HPLC analysis; type: ADME
How it was run: (§3)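 Fractions from rat liver reductase purification (S-100, 30–70% ammonium sulfate cut, DEAE pool, G50 gel filtration) incubated with 200 μM (R)-sulindac in 100 mM Tris pH 7.4 with 15 mM DTT, 37°C, 100 μl; stopped with acetonitrile; sulindac sulfide quantified by C18 HPLC at 330 nm; specific activity as nmol product/mg protein/h.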

[6] = target: T1, Methionine-R-sulfoxide reductase B1; assay: Activity of MSRB1 in rat liver G50 fraction assessed as enzyme-mediated drug metabolism measured per mg of protein at 200 uM by HPLC analysis; type: ADME; how it was run: as §3
[7] = target: T1, Methionine-R-sulfoxide reductase B1; assay: Activity of MSRB1 in rat liver DEAE fraction assessed as enzyme-mediated drug metabolism measured per mg of protein at 200 uM by HPLC analysis; type: ADME; how it was run: as §3
[8] = target: T1, Methionine-R-sulfoxide reductase B1; assay: Activity of MSRB1 in rat liver ammonium sulfate fraction assessed as enzyme-mediated drug metabolism measured per mg of protein at 200 uM by HPLC analysis; type: ADME; how it was run: as §3

Row | Drug metabolism [1] | Drug metabolism [2] | Drug metabolism [3] | Drug metabolism [4] | Drug metabolism [5] | Drug metabolism [6] | Drug metabolism [7] | Drug metabolism [8] | SMILES
1 | metabolite_detected | metabolite_detected | metabolite_detected | metabolite_detected |  |  |  |  | CN(C)c1ccc(/N=N/c2ccc(S(=O)(=O)N[C@@H](CC[S@@+](C)[O-])C(=O)O)cc2)cc1
2 |  |  |  |  | metabolite_detected | metabolite_detected | metabolite_detected | metabolite_detected | CSCC[C@H](NS(=O)(=O)c1ccc(/N=N/c2ccc(N(C)C)cc2)cc1)C(=O)O
